Holding throughout (format): functional
In experiment [1] the test system is A-431. Nature of the experiment: Antiproliferative activity against human A431 cells at 10 uM by MTT assay. In a few lines: (§1)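 MTT read-out of proliferation in A431 (human epithelial tumour) and SW480 (human colon carcinoma) cells, both described as expressing SSTRs. Each analogue was tested at […]. TT-232 and cycloheximide were run as positive controls.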
Background: Tetrazolium dyes change colour on reduction, which living cells bring about.

The subject of experiment [2] is A-431. Nature of the experiment: Antiproliferative activity against human A431 cells at 25 uM by MTT assay. A digest of the protocol: as §1
The subject of experiment [3] is A-431. As to the kind of experiment: Antiproliferative activity against human A431 cells at 50 uM by MTT assay. A digest of the protocol:
as §1

The test system of experiment [4] is SW480. Nature of the experiment: Antiproliferative activity against human SW480 cells at 10 uM by MTT assay. A digest of the protocol:
as §1

Experiment [5] has as its system SW480. Nature of the experiment: Antiproliferative activity against human SW480 cells at 25 uM by MTT assay. In a few lines:
as §1

In experiment [6] the test system is SW480. As to the kind of experiment: Antiproliferative activity against human SW480 cells at 50 uM by MTT assay. A digest of the protocol:
as §1

Where a SMILES comes first, the peptide text is derived from it. Bridges are numbered along the chain shown (N, C = ends). [ ]: non-standard residue; d: D form.

As for `Cc1cc(O)cc(C)c1C[C@@H]1NC(=O)CCc2[nH]c(=O)c(nc2C)CCCCNC(=O)[C@H](CCCCN)NC(=O)[C@@H](Cc2c[nH]c3ccccc23)NC1=O`, the Activity with A-431 [1] is 0%; with A-431 [2] it was 0%; in the experiment with A-431 [3], 0%; in the experiment with SW480 [4], 8%; in the experiment with SW480 [5], 16%; in the experiment with SW480 [6] it was 14%.

As for `Cc1nc2c(=O)[nH]c1CCC(=O)N[C@@H](Cc1ccccc1)C(=O)N[C@H](Cc1c[nH]c3ccccc13)C(=O)N[C@@H](CCCCN)C(=O)NCCCC2`, the Activity in the experiment on A-431 [1] stood at 31%; with A-431 [2], 28%; in the experiment with A-431 [3], 25%; with SW480 [4], 0%; with SW480 [5], 7%; in the experiment with SW480 [6] it was 0%.

On to `Cc1nc2c(=O)[nH]c1CCCCNC(=O)[C@H](CCCCN)NC(=O)[C@@H](Cc1c[nH]c3ccccc13)NC(=O)[C@H](Cc1ccccc1)NC(=O)CC2`, for which the Activity in the experiment on A-431 [1] is reported as 0%; with A-431 [2] it was 0%; with A-431 [3], 0%; in the experiment on SW480 [4] it was 2%; in the experiment on SW480 [5], 4%; with SW480 [6] it was 4%.

`Cc1nc2c(=O)[nH]c1CCCCNC(=O)[C@H](CCCCN)NC(=O)[C@@H](Cc1c[nH]c3ccccc13)NC(=O)[C@H](Cc1ccc(O)cc1)NC(=O)CC2`: the Activity is given as 28% in the experiment on A-431 [1]; 42% in the experiment on A-431 [2]; 58% with A-431 [3]; 35% with SW480 [4]; 31% with SW480 [5]; 35% with SW480 [6].

`Cc1cc(O)cc(C)c1C[C@@H]1NC(=O)CCc2nc(C)c([nH]c2=O)CCCCNC(=O)[C@H](CCCCN)NC(=O)[C@@H](Cc2c[nH]c3ccccc23)NC1=O`: the Activity in the experiment on A-431 [1] came to 0%; in the experiment on A-431 [2], 0%; with A-431 [3], 0%; in the experiment on SW480 [4], 2%; with SW480 [5], 11%; with SW480 [6], 7%.

As for `C[C@@H]1C[C@@H]([C@H](O)CC2CC(=O)NC(=O)C2)C(=O)[C@@H](C)C1` [CYCLOHEXIMIDE], the Activity in the experiment with A-431 [1] turned out to be 40%; in the experiment on A-431 [2] it was 70%; with A-431 [3], 80%; with SW480 [4] it was 68%; in the experiment with SW480 [5], 85%; with SW480 [6], 92%.

`Cc1nc2c(=O)[nH]c1CCC(=O)N[C@@H](Cc1ccc(O)cc1)C(=O)N[C@H](Cc1c[nH]c3ccccc13)C(=O)N[C@@H](CCCCN)C(=O)NCCCC2`: the Activity in the experiment with A-431 [1] amounted to 19%; in the experiment on A-431 [2], 36%; in the experiment with A-431 [3] it was 56%; with SW480 [4] it was 24%; in the experiment with SW480 [5] it was 23%; in the experiment on SW480 [6], 7%.

Consider `C[C@@H](O)[C@H](NC(=O)[C@@H]1CSSC[C@H](NC(=O)[C@H](N)Cc2ccccc2)C(=O)N[C@@H](Cc2ccc(O)cc2)C(=O)N[C@H](Cc2c[nH]c3ccccc23)C(=O)N[C@@H](CCCCN)C(=O)N1)C(N)=O` [TT-232] (H-[dF]CY[dW]KCT-NH2; disulfide 2-6), for which the Activity was determined as 50% in the experiment with A-431 [1]; 60% in the experiment on A-431 [2]; 80% in the experiment with A-431 [3]; 13% in the experiment on SW480 [4]; 47% with SW480 [5]; 88% with SW480 [6].

Source of the values: ChEMBL document CHEMBL1152262, “New cyclic somatostatin analogues containing a pyrazinone ring: importance of Tyr for antiproliferative activity” (2008).
